According to ChEMBL document CHEMBL2086325, “Suppression of autoimmune arthritis by Celastrus-derived Celastrol through modulation of pro-inflammatory chemokines” (Bioorg Med Chem, 2012):
Calls of active or inactive are those of the source. No cut-off for these calls is given here.

Tests used:
Rattus norvegicus [1] = species on record: Rattus norvegicus; test: Antiarthritic effect in IL-1beta-stimulatedspleen adherent cells isolated from Lewis rat adjuvant-induced arthritis model assessed as reduction in TNFalpha production pre-incubated with compound for 30 mins before stimulation with IL-1beta for 48 hrs by multiplex assay; assay type: functional, tissue-based; conditions: Spleen
Rattus norvegicus [2] = test: (§1) Antiarthritic effect in Lewis rat adjuvant-induced arthritis model serum assessed as reduction in GRO/KC production at 200 ug, ip starting from arthritis onset and continued uninterrupted until study end by cytokine multiplex assay; assay type: functional, organism-based
Summary of the method: (§2)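 Arthritic Lewis rats (Mtb 1.5 mg s.c. in mineral oil) were given 200 μg/rat i.p. daily from onset until the day before harvest; controls received DMSO/PBS vehicle. On d 18, blood was taken by cardiac puncture after euthanasia and serum stored at −80 °C. Serum pooled from 4 rats was assayed in triplicate by multiplex.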

Rattus norvegicus [3] = test: as §1, with “synovial infiltrating cells restimulated with sonicated Mtb post isolation” for “serum”, “TNFalpha” for “GRO/KC”; assay type: functional, organism-based
Summary of the method: (§3)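 Male Lewis rats were immunized s.c. with heat-killed Mtb H37Ra (1.5 mg/rat) in mineral oil. From arthritis onset they received 200 μg/rat i.p. daily (DMSO stock diluted in PBS); controls got 1.2% DMSO in PBS. On d 18, draining lymph node or synovial-infiltrating cells were cultured at 1.5 × 10^6/well in 2% FBS medium ± sonicated Mtb (10 μg/ml) for 24 h. Supernatants were analysed by multiplex.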

Rattus norvegicus [4] = test: Antiarthritic effect in Lewis rat adjuvant-induced arthritis model synovial infiltrating cells restimulated with sonicated Mtb post isolation assessed as reduction in GRO/KC production at 200 ug, ip starting from arthritis onset and continued uninterrupted until study end by cytokine multiplex assay; assay type: functional, organism-based; summary of the method: as §3
Rattus norvegicus [5] = test: Antiarthritic effect in Lewis rat adjuvant-induced arthritis model serum assessed as reduction in TNFalpha production at 200 ug, ip starting from arthritis onset and continued uninterrupted until study end by cytokine multiplex assay; assay type: functional, organism-based; summary of the method: as §2
Rattus norvegicus [6] = species on record: Rattus norvegicus; test: Antiarthritic effect in sonicated Mtb-stimulated spleen adherent cells isolated from Lewis rat adjuvant-induced arthritis model assessed as reduction in IL6 production pre-incubated with compound for 30 mins before stimulation with sonicated-Mtb for 48 hrs by multiplex assay; assay type: functional, tissue-based
Rattus norvegicus [7] = test: Antiarthritic effect in Lewis rat adjuvant-induced arthritis model spleen adherent cells restimulated with sonicated Mtb post isolation assessed as reduction in MIP-1alpha production at 200 ug, ip starting from arthritis onset and continued uninterrupted until study end by cytokine multiplex assay; assay type: functional, organism-based
Summary of the method: (§4)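 Mtb-immunized male Lewis rats were dosed 200 μg/rat i.p. daily from arthritis onset (vehicle: 1.2% DMSO/PBS). Spleen adherent cells were prepared on d 18, plated at 1.5 × 10^6/well in 2% FBS medium and restimulated with sonicated Mtb (10 μg/ml) for 24 h. Supernatant chemokines and cytokines were measured by Luminex multiplex. Mean ± SD of triplicates from 4–5 rats.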

Rattus norvegicus [8] = test: Antiarthritic effect in Lewis rat adjuvant-induced arthritis model lymph node cells restimulated with sonicated Mtb post isolation assessed as reduction in GRO/KC production at 200 ug, ip starting from arthritis onset and continued uninterrupted until study end by cytokine multiplex assay; assay type: functional, organism-based; summary of the method: as §3
[9] = Increase in CCR1 protein surface expression in sonicated Mtb-stimulated spleen adherent cells isolated Inhibition of cell migration of RANTES-stimulated spleen adherent cells isolated from Lewis rat adjuvant-induced arthritis model at 0. 3 uM by Transwell cell migration assay; assay type: functional
Summary of the method: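 Transwell assay with 8-μm polycarbonate inserts. Spleen adherent cells (1 × 10^6) from arthritic rats were placed in the upper chamber; the lower chamber held serum-free RPMI with RANTES (50 ng/ml) ± compound (0.1, 0.3 μM). Cells migrated 24 h at 37 °C, 5% CO2. Lower-surface cells were fixed in 4% formaldehyde, DAPI-stained, imaged at 10× and counted by image analysis. RANTES alone was set as 100%.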

Rattus norvegicus [10] = test: Antiarthritic effect in Lewis rat adjuvant-induced arthritis model spleen adherent cells restimulated with sonicated Mtb post isolation assessed as reduction in TNFalpha production at 200 ug, ip starting from arthritis onset and continued uninterrupted until study end by cytokine multiplex assay; assay type: functional, organism-based; summary of the method: as §4
Rattus norvegicus [11] = test: Antiarthritic effect in Lewis rat adjuvant-induced arthritis model lymph node cells restimulated with sonicated Mtb post isolation assessed as reduction in IL6 production at 200 ug, ip starting from arthritis onset and continued uninterrupted until study end by cytokine multiplex assay; assay type: functional, organism-based; summary of the method: as §3
Rattus norvegicus [12] = test: Antiarthritic effect in Lewis rat adjuvant-induced arthritis model lymph node cells restimulated with sonicated Mtb post isolation assessed as reduction in RANTES production at 200 ug, ip starting from arthritis onset and continued uninterrupted until study end by cytokine multiplex assay; assay type: functional, organism-based; summary of the method: as §3
Rattus norvegicus [13] = species on record: Rattus norvegicus; test: Antiarthritic effect in IL-1beta-stimulatedspleen adherent cells isolated from Lewis rat adjuvant-induced arthritis model assessed as reduction in IL6 production pre-incubated with compound for 30 mins before stimulation with IL-1beta for 48 hrs by multiplex assay; assay type: functional, tissue-based; conditions: Spleen
Rattus norvegicus [14] = test: Antiarthritic effect in Lewis rat adjuvant-induced arthritis model spleen adherent cells restimulated with sonicated Mtb post isolation assessed as reduction in CCR2 expression at 200 ug, ip starting from arthritis onset and continued uninterrupted until study end by qPCR; assay type: functional, organism-based
Summary of the method: (§5)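 From onset of Mtb-induced arthritis, rats received 200 μg/rat i.p. daily or vehicle. Spleen adherent cells harvested on d 18 (1.5–2.0 × 10^6 cells/well) were cultured in medium or with sonicated Mtb (10 μg/ml) for 24 h. Receptor mRNA was quantified by qPCR after TRIzol RNA isolation and cDNA synthesis, normalized to HGPRT and reported as relative message.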

Rattus norvegicus [15] = test: Antiarthritic effect in Lewis rat adjuvant-induced arthritis model synovial infiltrating cells restimulated with sonicated Mtb post isolation assessed as reduction in IL6 production at 200 ug, ip starting from arthritis onset and continued uninterrupted until study end by cytokine multiplex assay; assay type: functional, organism-based; summary of the method: as §3
Rattus norvegicus [16] = species on record: Rattus norvegicus; test: Antiarthritic effect in sonicated Mtb-stimulated spleen adherent cells isolated from Lewis rat adjuvant-induced arthritis model assessed as reduction in RANTES production pre-incubated with compound for 30 mins before stimulation with sonicated-Mtb for 48 hrs by multiplex assay; assay type: functional, tissue-based
Rattus norvegicus [17] = species on record: Rattus norvegicus; test: Antiarthritic effect in sonicated Mtb-stimulated spleen adherent cells isolated from Lewis rat adjuvant-induced arthritis model assessed as reduction in TNFalpha production pre-incubated with compound for 30 mins before stimulation with sonicated-Mtb for 48 hrs by multiplex assay; assay type: functional, tissue-based
Rattus norvegicus [18] = species on record: Rattus norvegicus; test: Antiarthritic effect in IL-1beta-stimulatedspleen adherent cells isolated from Lewis rat adjuvant-induced arthritis model assessed as reduction in RANTES production pre-incubated with compound for 30 mins before stimulation with IL-1beta for 48 hrs by multiplex assay; assay type: functional, tissue-based; conditions: Spleen
Rattus norvegicus [19] = species on record: Rattus norvegicus; test: Antiarthritic effect in IL-1beta-stimulatedspleen adherent cells isolated from Lewis rat adjuvant-induced arthritis model assessed as reduction in GRO/KC production pre-incubated with compound for 30 mins before stimulation with IL-1beta for 48 hrs by multiplex assay; assay type: functional, tissue-based; conditions: Spleen
Rattus norvegicus [20] = test: Antiarthritic effect in Lewis rat adjuvant-induced arthritis model spleen adherent cells restimulated with sonicated Mtb post isolation assessed as reduction in CXCR2 expression at 200 ug, ip starting from arthritis onset and continued uninterrupted until study end by qPCR; assay type: functional, organism-based; summary of the method: as §5
Rattus norvegicus [21] = test: Antiarthritic effect in Lewis rat adjuvant-induced arthritis model serum assessed as reduction in IL6 production at 200 ug, ip starting from arthritis onset and continued uninterrupted until study end by cytokine multiplex assay; assay type: functional, organism-based; summary of the method: as §2
Rattus norvegicus [22] = test: Increase in CCR1 expression in Lewis rat adjuvant-induced arthritis model spleen adherent cells restimulated with sonicated Mtb post isolation at 200 ug, ip starting from arthritis onset and continued uninterrupted until study end by qPCR relative baseline expression; assay type: functional, organism-based; summary of the method: as §5

CC1=C(O)C(=O)C=C2C1=CC=C1[C@@]2(C)CC[C@@]2(C)[C@@H]3C[C@](C)(C(=O)O)CC[C@]3(C)CC[C@]12C [CELASTROL]
Activity (Rattus norvegicus [1]): Dose-dependent effect
Activity (Rattus norvegicus [2]): Active
Activity (Rattus norvegicus [3]): inactive
Activity (Rattus norvegicus [4]): inactive
Activity (Rattus norvegicus [5]): Active
Activity (Rattus norvegicus [6]): Dose-dependent effect
Activity (Rattus norvegicus [7]): inactive
Activity (Rattus norvegicus [8]): inactive
inhibition (INH) [9]: 63%
Activity (Rattus norvegicus [10]): Active
Activity (Rattus norvegicus [11]): inactive
Activity (Rattus norvegicus [12]): inactive
Activity (Rattus norvegicus [13]): Dose-dependent effect
Activity (Rattus norvegicus [14]): Active
Activity (Rattus norvegicus [15]): inactive
Activity (Rattus norvegicus [16]): Dose-dependent effect
Activity (Rattus norvegicus [17]): Dose-dependent effect
Activity (Rattus norvegicus [18]): Dose-dependent effect
Activity (Rattus norvegicus [19]): Dose-dependent effect
Activity (Rattus norvegicus [20]): Active
Activity (Rattus norvegicus [21]): inactive
Activity (Rattus norvegicus [22]): Active
